Reference: ChEMBL document CHEMBL4414559, “Proanthocyanidin Dimers and Trimers from Vitis vinifera Provide Diverse Structural Motifs for the Evaluation of Dentin Biomodification” (J Nat Prod, 2019)
Activity calls are given as the source filed them. The calls are words filed in the database; no cut-off is given here.

Columns and labels:
[1] = Stability in human molar dentin at 3.5 mg after 1 hr by flexural assay; type: ADME, tissue-based, Dentine; conditions: in vitro
Dentine [2] = assay: Induction of elasticity in human molar dentin at 3.5 mg after 1 hr by flexural assay; type: functional, tissue-based
Summary of the method: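 Read-out is modulus of elasticity (MPa), measured mechanically on the dentin. This avoids colorimetric, fluorescence or UV detection.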

Dentine [3] = assay: Induction of modification in human molar dentin assessed as sum of percentage of apparent modulus elasticity and percentage of collagen remaining after […] at 3.5 mg; type: functional, tissue-based
Dentine [4] = assay: Induction of elasticity in human molar dentin assessed as fold change at 3.5 mg after 1 hr by flexural assay relative to untreated control; type: functional
Hathewaya histolytica = assay: Inhibition of Clostridium histolyticum collagenase-induced degradation of human molar dentin assessed as reduction in at 3.5 mg after 1 hr followed by collagenase treatment and measured after 24 hrs relative to control
Summary of the method: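 Resistance to proteolytic biodegradation is measured gravimetrically as percent mass gain or loss of the dentin. This avoids colorimetric, fluorescence or UV detection.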

Structure (SMILES)	Stability [1]	Activity (Dentine [2])	Activity (Dentine [3])	fold change (FC) (Dentine [4])	inhibition (Hathewaya histolytica) [%]
Oc1cc(O)c2c(c1)O[C@H](c1ccc(O)c(O)c1)[C@H](O)[C@H]2c1c(O)cc(O)c2c1O[C@H](c1ccc(O)c(O)c1)[C@@H](O)C2 [PROCYANIDIN B1]	Stable	inactive	–	–	–
Oc1cc(O)c2c(c1)O[C@H](c1ccc(O)c(O)c1)[C@H](O)[C@H]2c1c(O)cc(O)c2c1O[C@@H](c1ccc(O)c(O)c1)[C@H](O)C2	Stable	inactive	–	–	–
Oc1cc(O)c2c(c1)O[C@H](c1ccc(O)c(O)c1)[C@@H](O)[C@@H]2c1c(O)cc(O)c2c1O[C@H](c1ccc(O)c(O)c1)[C@@H](O)C2	Stable	inactive	–	–	–
Oc1cc(O)c2c(c1)O[C@@H](c1ccc(O)c(O)c1)[C@H](O)[C@H]2c1c(O)cc(O)c2c1O[C@H](c1ccc(O)c(O)c1)[C@H](O)C2	Stable	inactive	Active	–	–
Oc1cc(O)c2c(c1)O[C@H](c1ccc(O)c(O)c1)[C@H](O)[C@H]2c1c(O)cc(O)c2c1O[C@H](c1ccc(O)c(O)c1)[C@H](O)[C@H]2c1c(O)cc(O)c2c1O[C@H](c1ccc(O)c(O)c1)[C@@H](O)C2	Stable	–	Active	5	70 to 80
Oc1cc(O)c2c(c1)O[C@@H](c1ccc(O)c(O)c1)[C@H](O)[C@H]2c1c(O)cc(O)c2c1O[C@H](c1ccc(O)c(O)c1)[C@@H](O)C2	Stable	inactive	Active	–	–
Oc1cc(O)c2c(c1)O[C@H](c1ccc(O)c(O)c1)[C@H](O)[C@H]2c1c(O)cc(O)c2c1O[C@H](c1ccc(O)c(O)c1)[C@H](O)[C@H]2c1c(O)cc(O)c2c1O[C@@H](c1ccc(O)c(O)c1)[C@H](O)C2	Stable	–	Active	5.5	70 to 80
Oc1cc(O)c2c(c1)O[C@H](c1ccc(O)c(O)c1)[C@H](O)[C@H]2c1c(O)cc(O)c2c1O[C@@H](c1ccc(O)c(O)c1)[C@@H](O)C2	Stable	inactive	Active	–	–
Oc1cc(O)c2c(c1)O[C@H](c1ccc(O)c(O)c1)[C@H](O)[C@H]2c1c(O)cc(O)c2c1O[C@H](c1ccc(O)c(O)c1)[C@H](O)C2 [PROCYANIDIN B2]	Stable	inactive	Active	–	–
